Assay results published in ChEMBL document CHEMBL1811774, “Chromone, a privileged scaffold for the development of monoamine oxidase inhibitors” (J Med Chem, 2011).

Tests used:
[1] = target: T1, Amine oxidase [flavin-containing] A (Homo sapiens, UniProt P21397); assay: Inhibition of human MAO-A assessed as inhibition of p-tyramine oxidation to p-hydroxyphenyl-acetaldehyde after 15 mins by fluorimetric method
T1 sequence (P21397 whole entry): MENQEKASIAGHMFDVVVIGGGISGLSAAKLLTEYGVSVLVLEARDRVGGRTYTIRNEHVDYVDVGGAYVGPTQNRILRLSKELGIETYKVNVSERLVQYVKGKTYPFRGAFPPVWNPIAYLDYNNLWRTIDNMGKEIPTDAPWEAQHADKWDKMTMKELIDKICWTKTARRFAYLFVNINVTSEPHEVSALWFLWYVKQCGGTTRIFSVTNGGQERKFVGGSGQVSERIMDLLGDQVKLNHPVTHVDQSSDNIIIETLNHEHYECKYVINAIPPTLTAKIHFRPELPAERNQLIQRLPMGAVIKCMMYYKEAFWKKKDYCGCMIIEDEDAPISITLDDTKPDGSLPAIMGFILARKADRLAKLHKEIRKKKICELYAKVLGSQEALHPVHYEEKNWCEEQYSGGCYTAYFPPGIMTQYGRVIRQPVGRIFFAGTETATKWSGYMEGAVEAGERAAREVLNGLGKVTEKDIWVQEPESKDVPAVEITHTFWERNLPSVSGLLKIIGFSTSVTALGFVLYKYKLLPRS
Method in brief: (§1)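 Microsomal recombinant hMAO-A or hMAO-B from baculovirus-infected BTI-TN5B1-4 insect cells. Enzyme was set to oxidize 165 pmol p-tyramine/min (MAO-A 1.1 μg, MAO-B 7.5 μg protein). It was preincubated with compound 15 min at 37 C in 0.05 M sodium phosphate, pH 7.4. Reaction started with final 200 μM Amplex Red, 1 U/mL HRP and 1 mM p-tyramine. H2O2-derived resorufin fluorescence (ex 545/em 590) read over 15 min at 37 C, background-subtracted, against vehicle controls. Highest concentration 100 μM or 1 mM; mean ± SEM, n = 5.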

Homo sapiens = organism: Homo sapiens; assay: Selectivity index, ratio of IC50 for human MAO-A to IC50 for human MAO-B
[2] = target: T2, Amine oxidase [flavin-containing] B (Homo sapiens, UniProt P27338); assay: Inhibition of human MAO-B assessed as inhibition of p-tyramine oxidation to p-hydroxyphenyl-acetaldehyde after 15 mins by fluorimetric method
T2 sequence (P27338 whole entry): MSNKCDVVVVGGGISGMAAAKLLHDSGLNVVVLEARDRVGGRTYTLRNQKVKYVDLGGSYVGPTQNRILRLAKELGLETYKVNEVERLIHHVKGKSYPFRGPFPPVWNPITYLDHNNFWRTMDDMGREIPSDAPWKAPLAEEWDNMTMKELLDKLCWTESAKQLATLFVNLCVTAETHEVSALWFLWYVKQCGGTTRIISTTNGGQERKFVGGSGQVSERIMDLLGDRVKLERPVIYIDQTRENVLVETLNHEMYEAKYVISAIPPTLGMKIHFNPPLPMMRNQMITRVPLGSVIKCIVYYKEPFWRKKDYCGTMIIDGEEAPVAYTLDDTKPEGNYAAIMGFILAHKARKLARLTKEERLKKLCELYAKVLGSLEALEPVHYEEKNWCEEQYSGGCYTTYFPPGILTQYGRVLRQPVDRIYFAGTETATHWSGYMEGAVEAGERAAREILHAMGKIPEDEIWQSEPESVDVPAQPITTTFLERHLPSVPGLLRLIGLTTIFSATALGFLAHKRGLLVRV

[3] = target: T1, Amine oxidase [flavin-containing] A; assay: Inhibition of human MAO-A assessed as inhibition of p-tyramine oxidation to p-hydroxyphenyl-acetaldehyde at 100 uM after 15 mins by fluorimetric method; conditions: 0.25 h
[4] = target: T2, Amine oxidase [flavin-containing] B; assay: Inhibition of human MAO-B assessed as inhibition of p-tyramine oxidation to p-hydroxyphenyl-acetaldehyde at 1 mM after 15 mins by fluorimetric method; conditions: 0.25 h, 1000 µM; method in brief: as §1
[5] = target: T2, Amine oxidase [flavin-containing] B; assay: Inhibition of human MAO-B assessed as inhibition of p-tyramine oxidation to p-hydroxyphenyl-acetaldehyde at 100 uM after 15 mins by fluorimetric method; conditions: 0.25 h; method in brief: as §1
[6] = target: T2, Amine oxidase [flavin-containing] B; assay: Irreversible inhibition of human MAOB expressed assessed as inhibition of p-tyramine oxidation to p-hydroxyphenyl-acetaldehyde at 100 uM measured after repeated washing by centrifugation-ultrafiltration method
Method in brief: (§2)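 Recombinant hMAO-B preincubated with a single compound concentration for 15 min at 37 C in 0.05 M sodium phosphate, pH 7.4. One aliquot kept at 4 C, unwashed. The rest was ultrafiltered through a 30 kDa membrane (9000g, 20 min, 4 C), resuspended and spun twice more.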

[7] = target: T2, Amine oxidase [flavin-containing] B; assay: Reversible inhibition of human MAOB expressed assessed as inhibition of p-tyramine oxidation to p-hydroxyphenyl-acetaldehyde at 100 uM measured before repeated washing by centrifugation-ultrafiltration method; method in brief: as §2

| SMILES | IC50 [1] [nM] | Ratio IC50 (Homo sapiens) | IC50 [2] [nM] | inhibition (INH) [3] | inhibition (INH) [5] | other results |
| --- | --- | --- | --- | --- | --- | --- |
| O=C(Nc1ccc(O)c(O)c1)c1cc(=O)c2ccccc2o1 | 190 | 0.071 | 2660 | – | – | – |
| CCCNC(=O)c1cc(=O)c2ccccc2o1 | – | – | – | Not Active | – | inhibition (INH) [4]: Not Active |
| O=C(Nc1ccc(C(F)(F)F)cc1)c1cc(=O)c2ccccc2o1 | – | – | – | Not Active | Not Active | – |
| O=C(Nc1ccc(OC(F)(F)F)cc1)c1cc(=O)c2ccccc2o1 | – | – | – | Not Active | Not Active | – |
| O=C(NC1CCCCC1)c1cc(=O)c2ccccc2o1 | – | – | – | Not Active | – | inhibition (INH) [4]: Not Active |
| O=C(Nc1ccc(O)cc1)c1cc(=O)c2ccccc2o1 | 65200 | 1.6 | 41900 | – | – | – |
| O=C(Nc1ccc([N+](=O)[O-])cc1)c1cc(=O)c2ccccc2o1 | – | – | – | Not Active | Not Active | – |
| O=C(Nc1ccc(OC(F)(F)F)cc1)c1coc2ccccc2c1=O | – | > 93 | 1080 | Not Active | – | – |
| O=C(Nc1ccccc1)c1cc(=O)c2ccccc2o1 | – | – | – | Not Active | Not Active | – |
| O=C(Nc1ccc(Cl)cc1)c1cc(=O)c2ccccc2o1 | – | – | – | Not Active | Not Active | – |
| COc1ccc(NC(=O)c2cc(=O)c3ccccc3o2)cc1O | – | – | – | Not Active | Not Active | – |
| O=C(NC1CCCCC1)c1coc2ccccc2c1=O | – | > 107 | 930 | Not Active | – | – |
| CCCNC(=O)c1coc2ccccc2c1=O | – | > 2.7 | 37700 | Not Active | – | – |

Second part, led by results:

| IC50 [1] [nM] | Ratio IC50 (Homo sapiens) | IC50 [2] [nM] | inhibition (INH) [3] | inhibition (INH) [5] | SMILES | other results |
| --- | --- | --- | --- | --- | --- | --- |
| 8340 | 110 | 76 | – | – | COc1ccc(NC(=O)c2coc3ccccc3c2=O)cc1O | – |
| 4760 | 74 | 64 | – | – | O=C(Nc1ccc(O)cc1)c1coc2ccccc2c1=O | inhibition at 100 µM [6]: 23.5%; inhibition at 100 µM [7]: 60.3% |
| – | > 909 | 110 | Not Active | – | O=C(Nc1ccc(C(F)(F)F)cc1)c1coc2ccccc2c1=O | – |
| – | > 43 | 2330 | Not Active | – | COc1ccc(NC(=O)c2coc3ccccc3c2=O)cc1OC | – |
| – | – | – | Not Active | Not Active | COc1ccc(NC(=O)c2cc(=O)c3ccccc3o2)cc1OC | – |
| 11100 | 0.94 | 11800 | – | – | O=C(Nc1ccc([N+](=O)[O-])cc1)c1coc2ccccc2c1=O | – |
| 430 | 2.7 | 160 | – | – | O=C(Nc1ccc(O)c(O)c1)c1coc2ccccc2c1=O | – |
